# Assay results taken from ChEMBL document CHEMBL1250442, “Inhibiting gene expression at transcription start sites in chromosomal DNA with antigene RNAs” (Nat Chem Biol, 2005).
# Active and inactive are the calls of the source. No cut-off for these calls is given here.
# Tests used:
# T47D [1] = assay: Inhibition of PR-B mRNA gene expression in human T47D cells at 100 nM by syber green assay; format: functional
# Outline: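 T47D cells in RPMI-1640 with 10% FBS, NEAA, insulin, 37 °C, 5% CO2. Plated two days before transfection without antibiotics. Oligofectamine-mediated duplex RNA transfection at 100 nM final, medium changed at 24 h, harvest five days post-transfection. Total RNA extracted with TRIzol. hPR mRNA quantified by SYBR Green qPCR: 50 °C 2 min, 95 °C 10 min, then 40 cycles of 95 °C 15 s / 60 °C 1 min.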
# T47D [2] = assay: Inhibition of PR-A gene expression in human T47D cells at 25 nM by syber green assay in presence of 10 nM estradiol; format: functional, cell-based
# T47D [3] = assay: Inhibition of PR-A mRNA gene expression in human T47D cells at 100 nM by syber green assay; format: functional
# Outline: (§1)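 T47D cells plated at 80,000/well without antibiotics two days before Oligofectamine transfection with agRNA duplex (25 or 100 nM final); medium changed at 24 h, harvest day 5 unless stated otherwise. TRIzol total RNA; PR mRNA by real-time PCR with SYBR Green: 50 °C 2 min, 95 °C 10 min, 40 cycles 95 °C 15 s/60 °C 1 min.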
# T47D [4] = assay: Inhibition of PR-B gene expression in human T47D cells at 25 nM by syber green assay in presence of 10 nM estradiol; format: functional, cell-based
# T47D [5] = assay: Inhibition of PR-B gene expression in human T47D cells at 25 nM by syber green assay; format: functional; outline: as §1
# T47D [6] = assay: Inhibition of PR-A gene expression in human T47D cells at 25 nM by syber green assay; format: functional; outline: as §1
Structure (SMILES),inhibition at 0.1 µM (T47D [1]) [%],inhibition (T47D [2]),inhibition at 0.1 µM (T47D [3]) [%],inhibition (T47D [4]),inhibition at 0.025 µM (T47D [5]) [%],inhibition at 0.025 µM (T47D [6]) [%]
Cc1cn(CC(=O)N(CCNC(=O)CN(CCNC(=O)CN(CCNC(=O)CN(CCNC(=O)CN(CCNC(=O)CN(CCNC(=O)CN(CCNC(=O)CN(CCNC(=O)CN(CCNC(=O)CN(CCNC(=O)CN(CCNC(=O)CN(CCNC(=O)CN(CCNC(=O)CN(CCNC(=O)CN(CCNC(=O)CN(CCNC(=O)CN(CCNC(=O)CN(CCNC(=O)CN(CCNC(=O)CN(CCNC(=O)CN)C(=O)Cn2cnc3c(N)ncnc32)C(=O)Cn2cnc3c(=O)[nH]c(N)nc32)C(=O)Cn2cnc3c(=O)[nH]c(N)nc32)C(=O)Cn2cnc3c(N)ncnc32)C(=O)Cn2cnc3c(=O)[nH]c(N)nc32)C(=O)Cn2cnc3c(=O)[nH]c(N)nc32)C(=O)Cn2ccc(N)nc2=O)C(=O)Cn2cnc3c(=O)[nH]c(N)nc32)C(=O)Cn2ccc(=O)[nH]c2=O)C(=O)Cn2ccc(=O)[nH]c2=O)C(=O)Cn2cnc3c(=O)[nH]c(N)nc32)C(=O)Cn2ccc(=O)[nH]c2=O)C(=O)Cn2ccc(=O)[nH]c2=O)C(=O)Cn2cnc3c(N)ncnc32)C(=O)Cn2cnc3c(=O)[nH]c(N)nc32)C(=O)Cn2cnc3c(N)ncnc32)C(=O)Cn2cnc3c(N)ncnc32)C(=O)Cn2cnc3c(N)ncnc32)C(=O)Cn2cnc3c(=O)[nH]c(N)nc32)CC(=O)NCCN(CC(=O)NCC(=O)O)C(=O)Cn2cc(C)c(=O)[nH]c2=O)c(=O)[nH]c1=O,68,Active,52,Active,34,< 20
Cc1cn(CC(=O)N(CCNC(=O)CN(CCNC(=O)CN(CCNC(=O)CN(CCNC(=O)CN(CCNC(=O)CN(CCNC(=O)CN(CCNC(=O)CN(CCNC(=O)CN(CCNC(=O)CN(CCNC(=O)CN(CCNC(=O)CN(CCNC(=O)CN(CCNC(=O)CN(CCNC(=O)CN(CCNC(=O)CN(CCNC(=O)CN(CCNC(=O)CN(CCNC(=O)CN(CCNC(=O)CN(CCNC(=O)CN)C(=O)Cn2cnc3c(N)ncnc32)C(=O)Cn2cnc3c(N)ncnc32)C(=O)Cn2cnc3c(N)ncnc32)C(=O)Cn2cnc3c(=O)[nH]c(N)nc32)C(=O)Cn2ccc(N)nc2=O)C(=O)Cn2ccc(=O)[nH]c2=O)C(=O)Cn2cnc3c(=O)[nH]c(N)nc32)C(=O)Cn2ccc(=O)[nH]c2=O)C(=O)Cn2ccc(N)nc2=O)C(=O)Cn2ccc(=O)[nH]c2=O)C(=O)Cn2cnc3c(=O)[nH]c(N)nc32)C(=O)Cn2cnc3c(=O)[nH]c(N)nc32)C(=O)Cn2ccc(N)nc2=O)C(=O)Cn2ccc(N)nc2=O)C(=O)Cn2cnc3c(N)ncnc32)C(=O)Cn2cnc3c(=O)[nH]c(N)nc32)C(=O)Cn2ccc(=O)[nH]c2=O)C(=O)Cn2ccc(N)nc2=O)C(=O)Cn2ccc(N)nc2=O)CC(=O)NCCN(CC(=O)NCC(=O)O)C(=O)Cn2cc(C)c(=O)[nH]c2=O)c(=O)[nH]c1=O,< 20,Active,< 20,Active,< 20,< 20
Cc1cn(CC(=O)N(CCNC(=O)CN(CCNC(=O)CN(CCNC(=O)CN(CCNC(=O)CN(CCNC(=O)CN(CCNC(=O)CN(CCNC(=O)CN(CCNC(=O)CN(CCNC(=O)CN(CCNC(=O)CN(CCNC(=O)CN(CCNC(=O)CN(CCNC(=O)CN(CCNC(=O)CN(CCNC(=O)CN(CCNC(=O)CN(CCNC(=O)CN(CCNC(=O)CN(CCNC(=O)CN(CCNC(=O)CN)C(=O)Cn2cnc3c(N)ncnc32)C(=O)Cn2cnc3c(=O)[nH]c(N)nc32)C(=O)Cn2cnc3c(=O)[nH]c(N)nc32)C(=O)Cn2ccc(N)nc2=O)C(=O)Cn2cnc3c(=O)[nH]c(N)nc32)C(=O)Cn2ccc(=O)[nH]c2=O)C(=O)Cn2ccc(=O)[nH]c2=O)C(=O)Cn2cnc3c(=O)[nH]c(N)nc32)C(=O)Cn2ccc(=O)[nH]c2=O)C(=O)Cn2ccc(=O)[nH]c2=O)C(=O)Cn2cnc3c(N)ncnc32)C(=O)Cn2cnc3c(=O)[nH]c(N)nc32)C(=O)Cn2cnc3c(N)ncnc32)C(=O)Cn2cnc3c(N)ncnc32)C(=O)Cn2cnc3c(N)ncnc32)C(=O)Cn2cnc3c(=O)[nH]c(N)nc32)C(=O)Cn2ccc(N)nc2=O)C(=O)Cn2ccc(=O)[nH]c2=O)C(=O)Cn2cnc3c(=O)[nH]c(N)nc32)CC(=O)NCCN(CC(=O)NCC(=O)O)C(=O)Cn2cc(C)c(=O)[nH]c2=O)c(=O)[nH]c1=O,99,Active,80,Active,73,57
Cc1cn(CC(=O)N(CCNC(=O)CN(CCNC(=O)CN(CCNC(=O)CN(CCNC(=O)CN(CCNC(=O)CN(CCNC(=O)CN(CCNC(=O)CN(CCNC(=O)CN(CCNC(=O)CN(CCNC(=O)CN(CCNC(=O)CN(CCNC(=O)CN(CCNC(=O)CN(CCNC(=O)CN(CCNC(=O)CN(CCNC(=O)CN(CCNC(=O)CN(CCNC(=O)CN(CCNC(=O)CN(CCNC(=O)CN(CCNC(=O)CN)C(=O)Cn2cnc3c(=O)[nH]c(N)nc32)C(=O)Cn2ccc(=O)[nH]c2=O)C(=O)Cn2ccc(N)nc2=O)C(=O)Cn2ccc(=O)[nH]c2=O)C(=O)Cn2cnc3c(=O)[nH]c(N)nc32)C(=O)Cn2cnc3c(=O)[nH]c(N)nc32)C(=O)Cn2ccc(N)nc2=O)C(=O)Cn2ccc(N)nc2=O)C(=O)Cn2cnc3c(N)ncnc32)C(=O)Cn2cnc3c(=O)[nH]c(N)nc32)C(=O)Cn2ccc(=O)[nH]c2=O)C(=O)Cn2ccc(N)nc2=O)C(=O)Cn2ccc(N)nc2=O)C(=O)Cn2cnc3c(N)ncnc32)C(=O)Cn2ccc(N)nc2=O)C(=O)Cn2cnc3c(N)ncnc32)C(=O)Cn2cnc3c(=O)[nH]c(N)nc32)C(=O)Cn2ccc(N)nc2=O)C(=O)Cn2ccc(=O)[nH]c2=O)C(=O)Cn2cc(C)c(=O)[nH]c2=O)CC(=O)O)c(=O)[nH]c1=O,88,Active,67,Active,73,67
Cc1cn(CC(=O)N(CCNC(=O)CN(CCNC(=O)CN(CCNC(=O)CN(CCNC(=O)CN(CCNC(=O)CN(CCNC(=O)CN(CCNC(=O)CN(CCNC(=O)CN(CCNC(=O)CN(CCNC(=O)CN(CCNC(=O)CN(CCNC(=O)CN(CCNC(=O)CN(CCNC(=O)CN(CCNC(=O)CN(CCNC(=O)CN(CCNC(=O)CN(CCNC(=O)CN(CCNC(=O)CN(CCNC(=O)CN)C(=O)Cn2cnc3c(=O)[nH]c(N)nc32)C(=O)Cn2ccc(N)nc2=O)C(=O)Cn2ccc(=O)[nH]c2=O)C(=O)Cn2cnc3c(=O)[nH]c(N)nc32)C(=O)Cn2ccc(N)nc2=O)C(=O)Cn2ccc(N)nc2=O)C(=O)Cn2ccc(=O)[nH]c2=O)C(=O)Cn2cnc3c(=O)[nH]c(N)nc32)C(=O)Cn2cnc3c(=O)[nH]c(N)nc32)C(=O)Cn2ccc(N)nc2=O)C(=O)Cn2ccc(N)nc2=O)C(=O)Cn2cnc3c(N)ncnc32)C(=O)Cn2cnc3c(=O)[nH]c(N)nc32)C(=O)Cn2ccc(=O)[nH]c2=O)C(=O)Cn2ccc(N)nc2=O)C(=O)Cn2ccc(N)nc2=O)C(=O)Cn2cnc3c(N)ncnc32)C(=O)Cn2ccc(N)nc2=O)C(=O)Cn2cnc3c(N)ncnc32)CC(=O)NCCN(CC(=O)NCC(=O)O)C(=O)Cn2cc(C)c(=O)[nH]c2=O)c(=O)[nH]c1=O,28,Active,< 20,Active,< 20,< 20
Cc1cn(CC(=O)N(CCNC(=O)CN(CCNC(=O)CN(CCNC(=O)CN(CCNC(=O)CN(CCNC(=O)CN(CCNC(=O)CN(CCNC(=O)CN(CCNC(=O)CN(CCNC(=O)CN(CCNC(=O)CN(CCNC(=O)CN(CCNC(=O)CN(CCNC(=O)CN(CCNC(=O)CN(CCNC(=O)CN(CCNC(=O)CN(CCNC(=O)CN(CCNC(=O)CN(CCNC(=O)CN(CCNC(=O)CN)C(=O)Cn2ccc(N)nc2=O)C(=O)Cn2ccc(=O)[nH]c2=O)C(=O)Cn2cnc3c(=O)[nH]c(N)nc32)C(=O)Cn2ccc(=O)[nH]c2=O)C(=O)Cn2ccc(N)nc2=O)C(=O)Cn2ccc(=O)[nH]c2=O)C(=O)Cn2cnc3c(=O)[nH]c(N)nc32)C(=O)Cn2cnc3c(=O)[nH]c(N)nc32)C(=O)Cn2ccc(N)nc2=O)C(=O)Cn2ccc(N)nc2=O)C(=O)Cn2cnc3c(N)ncnc32)C(=O)Cn2cnc3c(=O)[nH]c(N)nc32)C(=O)Cn2ccc(=O)[nH]c2=O)C(=O)Cn2ccc(N)nc2=O)C(=O)Cn2ccc(N)nc2=O)C(=O)Cn2cnc3c(N)ncnc32)C(=O)Cn2ccc(N)nc2=O)C(=O)Cn2cnc3c(N)ncnc32)C(=O)Cn2cnc3c(=O)[nH]c(N)nc32)CC(=O)NCCN(CC(=O)NCC(=O)O)C(=O)Cn2cc(C)c(=O)[nH]c2=O)c(=O)[nH]c1=O,100,Active,99,Active,55,50
